TDP2 inh: blocks human TDP2 phosphodiesterase activity | O95551 | inhibition, % at 12.8 µM | recombinant TDP2, T5PNP hydrolysis, p-nitrophenol absorbance 415 nm | AID 720702 | actives 0.34% (n = 370,000);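 active means inhibition above the mean of all tested compounds plus 3 SD, set per campaign, cut at about 25% in these data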
Target sequence (O95551 whole entry, looked up): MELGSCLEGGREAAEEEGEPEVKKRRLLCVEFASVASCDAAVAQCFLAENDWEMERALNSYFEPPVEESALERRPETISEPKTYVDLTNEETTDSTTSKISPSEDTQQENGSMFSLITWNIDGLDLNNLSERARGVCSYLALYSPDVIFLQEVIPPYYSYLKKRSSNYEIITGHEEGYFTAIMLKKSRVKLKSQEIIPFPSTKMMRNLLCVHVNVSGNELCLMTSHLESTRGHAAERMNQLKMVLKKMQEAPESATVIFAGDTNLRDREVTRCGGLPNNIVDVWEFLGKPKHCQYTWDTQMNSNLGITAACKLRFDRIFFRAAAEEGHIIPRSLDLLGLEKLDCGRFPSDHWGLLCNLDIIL
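Read-out basis: percent inhibition. System: recombinant human TDP2. Buffer or medium: Mg2+-containing Tris-HCl buffer, pH 7.5. Repeats: single replicate. Timing: reaction 2 h, 37 °C. Benchmarks: high control without enzyme, low control DMSO plus TDP2. Probe or stimulus: 5 mM T5PNP. Doses: 12.8 µM only. Measured by: epi absorbance of p-nitrophenol freed from T5PNP by hydrolysis.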
UHRF1 binding: UHRF1 methyl-DNA binding inhibition | inhibition, % at 4.4 µM | actives 0.75% (n = 370,000) | UHRF1 binding to methylated oligo, TR-FRET | Q96T88; in the data active means inhibition above about 21%;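 further: UHRF1 SRA domain binding a hemimethylated CpG hairpin DNA probe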
LEDGF integ inh: blocks HIV-1 LEDGF/p75-dependent DNA integration; TR-FRET IN-LEDGF/p75 DNA integration, Eu/Cy5; actives 0.64% (n = 370,000); inhibition, % at 3.7 µM; AID 743269;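 active means inhibition above the screen-wide mean plus 3 SD, cut at about 13% in these data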;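 further: signal is the Cy5 over europium emission ratio at 671 and 618 nm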
core dimer inh: HCV core protein dimerization inhibition; TR-FRET GST/Flag-core106 dimerization, 1536-well; inhibition, % at 5 µM; actives 0.33% (n = 300,000); AID 1899;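 active means inhibition above the mean of all tested compounds plus 3 SD, set per screening campaign, cut at about 45% in these data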
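assay system = GST-tagged and Flag-tagged HCV core protein residues 1-106 | controls = unlabelled core106 and no-GST-core106 wells | incubation = compound-protein-antibody incubation 4 h at 22.5 °C | probe or stimulus = Eu donor and XL665 acceptor anti-tag antibodies | read-out = % inhibition based on acceptor/donor emission ratio | signal = TR-FRET 671 and 617 nm emission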
MBD2 DNA inh: inhibitors of human MBD2 binding to methylated oligonucleotide; Q9UBB5; TR-FRET; actives 0.31% (n = 370,000); inhibition, % at 4.4 µM; in the data active means inhibition above about 13%
Of the large screens only hits and unclear results are named; the others gave an inactive call. Compounds with a hit are over-represented: about 1.8% of the library has one in this group of screens.

CN1C(=S)N(c2cccnc2)C(=O)/C1=C\c1ccc(N(C)C)cc1	UHRF1 binding 42.7 (no result: core dimer inh)
COc1ccc(N(CC(=O)NC2CC3CCC2C3)S(=O)(=O)c2ccc(C)cc2)cc1Cl (configuration not stated)	UHRF1 binding 21.8 (no result: core dimer inh)
COc1ccc(NC(=O)c2cc3ccccc3cc2OC)cc1	none
Cc1ccc2nc(N3CCN(S(=O)(=O)c4ccc(C)c(Cl)c4)CC3)c(C#N)cc2c1	core dimer inh 61.9
O=C(N[C@H](Cc1ccccc1)C(=O)N1CCN(CC(=O)N2CCCC2)CC1)[C@H]1O[C@@H](n2ccc(=O)[nH]c2=O)[C@H](O)[C@@H]1O	none (no result: core dimer inh)
COC(=O)[C@H](CC(C)C)N(Cc1cn(Cc2ccc(C)cc2)nn1)S(=O)(=O)c1ccc(F)cc1Br	none (no result: core dimer inh)
Cc1ccc(NC(=O)NNS(=O)(=O)c2ccc(Br)cc2)cc1	none
C1CCC(c2nn3c(-c4n[nH]c5c4CCC5)nnc3s2)CC1	core dimer inh 51
COc1ccc([N+](=O)[O-])cc1NC(=O)/C=C/C(=O)O	none
C#CCN(C[C@@H]1[C@@H](OC(=O)NCc2ccccc2)[C@@H](OC(=O)NCc2ccccc2)CN(C(=O)OC(C)C)N1C(=O)OC(C)C)S(=O)(=O)c1ccc(C)cc1	UHRF1 binding 23 (no result: core dimer inh)
O=C(NNC(=O)c1cc(-c2ccccc2)nc2ccccc12)Nc1cccc(Cl)c1	UHRF1 binding 80.6
COC(=O)[C@]12C[C@H](CC(=O)NCCCCc3ccccc3)C(=O)N(CCC3=CCCCC3)C1=C[C@H](C1CCCC1)O[C@@H]2C	none (no result: core dimer inh)
OCCCN1CCC2(CCC(c3ccccc3)CC2)C1 (configuration not stated)	none (no result: core dimer inh)
O=S(=O)(CC1NCc2cc(F)ccc21)NCc1ccccc1 (configuration not stated)	none (no result: core dimer inh)
COC(=O)CCCCC1SCC2NC(=O)NC21 (configuration not stated)	none
C#CCn1c2ccccc2c2nc3ccccc3nc21	UHRF1 binding 23
C[C@@]12CCC=C[C@H]1[C@H](c1ccc3ccccc3c1)N(Cc1ccccc1)C2=O	UHRF1 binding 38.5
C/C(=N\NC(=O)c1cc(O)ccc1O)c1cccc(NC(=O)c2cccc(Cl)c2)c1	LEDGF integ inh 55
CCN(CC)C(=O)CC[C@H]1CC[C@]2(CCCN(C(=O)C(C)(C)C)C2)O1	none (no result: core dimer inh)
CCCCN1CC(COCc2ccccc2)Oc2cccc(Oc3ccc(SC)c(C)c3)c2S1(=O)=O (configuration not stated)	UHRF1 binding 23.3 (no result: core dimer inh)
Cc1occc1-c1nnc(SCC(=O)Nc2nc3ccccc3s2)o1	UHRF1 binding 23
COCCNC(=O)C(c1ccc(F)cc1)N(CCOC)C(=O)CCC(=O)Nc1nccs1 (configuration not stated)	none
Cc1ccc(Cn2nnc3c2-c2ccccc2S(=O)(=O)N(C)C3)cc1	none (no result: core dimer inh)
O=C(COC(=O)c1cc(F)cc(F)c1)NCCCc1ccccc1	UHRF1 binding 85
COCCCNC(=O)[C@@H](Cc1ccccc1)NC(=O)[C@H]1O[C@@H](n2ccc(=O)[nH]c2=O)[C@H](O)[C@@H]1O	none (no result: core dimer inh)
N=C1C(c2nc3ccccc3s2)=C(O)CN1NC(=O)c1ccco1	UHRF1 binding 39.4
COc1ccc(NS(=O)(=O)c2cc(NC(=O)CCc3ccccc3)ccc2N2CCOCC2)cc1	UHRF1 binding 31 (no result: core dimer inh)
CC(C)(C)n1nnnc1C(c1cccc(C(F)(F)F)c1)N1CCOCC1 (configuration not stated)	none
Cc1occc1-c1nnc(SCC(=O)Nc2ccccn2)n1-c1ccccc1	none (no result: core dimer inh)
COc1ccc(Cl)cc1NC(=S)N1CCCCCC1	none
COc1ccc(OCCCC(=O)Nc2ccc(N3CCOCC3)cc2)cc1	none
CC(=O)N1c2cc(S(=O)(=O)N3CCN(c4ccccc4F)CC3)c(Br)cc2CC1C (configuration not stated)	none (no result: core dimer inh)
COC(=O)c1ccc2nc(-c3ccc(OC)c(OC)c3)c(Cc3ccc(OC)cc3C)n2c1	UHRF1 binding 21.2 (no result: core dimer inh)
COc1cc(C(=O)OCC(=O)Nc2c(C)n(C)n(-c3ccccc3)c2=O)c([N+](=O)[O-])cc1OC	UHRF1 binding 32.2 (no result: core dimer inh)
O=C(O)c1cccc2c1C(=O)c1ccccc1C2=O	none
COc1ccc(-n2c(C)cc(C(=O)CCl)c2C)cc1	UHRF1 binding 23.6
CCC(C)(C)n1nnnc1CN1CCN(c2ccc(OC)cc2)CC1	UHRF1 binding 21.8
COc1ccc(S(=O)(=O)N2Cc3ccccc3CC2C(=O)Nc2ccc3c(c2)OCO3)cc1 (configuration not stated)	none
O=C(Nc1nnc(SCc2ccccn2)s1)C1CC(=O)N(c2ccc(F)cc2)C1 (configuration not stated)	core dimer inh 54.7
COC(=O)c1cc(NC(=O)CN2C(=O)CSC2=O)ccc1Cl	UHRF1 binding 22.8
O=C(NCC1CCCO1)C1CCN(C2CCN(CCCC3CCCC3)CC2)CC1 (configuration not stated)	UHRF1 binding 23
O=C1NCCCC2c3c(cc(Br)c(O)c3Br)OC12N1CCOCC1 (configuration not stated)	none
O=C(Nc1nnc(SCC(=O)N2CCCC2)s1)C1CC(=O)N(c2ccc(F)cc2)C1 (configuration not stated)	none
COc1ccccc1/C=C/C=N/n1c(C)nnc1C	UHRF1 binding 68
C=C(C)c1cccc(C(C)(C)NC(=O)N2CCCCC2CC)c1 (configuration not stated)	UHRF1 binding 22.4
COc1cc(NC(=O)C2CCCN(S(=O)(=O)c3cccc4cccnc34)C2)cc(OC)c1 (configuration not stated)	none (no result: core dimer inh)
COC(=O)c1ccc2nc(-c3cccc(Br)c3)c(Cc3ccccc3OC)n2c1	none (no result: core dimer inh)
O=C(CSc1nccc(=O)[nH]1)NCc1ccco1	UHRF1 binding 34
C[C@@H](CO)N(Cc1cn(Cc2ccccc2)nn1)S(=O)(=O)c1ccccc1Br	none (no result: core dimer inh)
CCC(C)NC(=O)c1ccccc1NC(=O)Nc1ccccc1 (configuration not stated)	UHRF1 binding 27.2
COC(=O)[C@]12C[C@H](CC(=O)NCc3cccc(C(F)(F)F)c3)C(=O)N(Cc3ccc4c(c3)OCO4)C1=C[C@H](C(C)C)O[C@@H]2C1CC1	none (no result: core dimer inh)
Cc1ccc(CN(C)C(=O)c2cccc(S(=O)(=O)N3CCCC3)c2)cc1	none (no result: core dimer inh)
COc1ccc(-n2c(COc3ccccc3)nnc2SCC(=O)Nc2ccccc2-c2ccccc2)cc1	none (no result: core dimer inh)
COC(=O)[C@]12C[C@H](CC(=O)NCc3cccc(C(F)(F)F)c3)C(=O)N(CCc3ccc(OC)c(OC)c3)C1=C[C@H](COCc1ccccc1)O[C@@H]2C	none (no result: core dimer inh)
CN(C)c1ccc(N=Cc2nc(-c3ccccc3)oc2O)cc1	none
COc1ccc(S(=O)(=O)Nc2ccc(O)c3ccccc23)cc1	TDP2 inh 42.2, LEDGF integ inh 27.1

Screening results (PubChem BioAssay)
